Measured values from ChEMBL document CHEMBL4028902, “Azetidine and Piperidine Carbamates as Efficient, Covalent Inhibitors of Monoacylglycerol Lipase” (J Med Chem, 2017).

Key:
[1] = target: T1, Monoglyceride lipase (Homo sapiens, UniProt Q99685); assay: Inhibition of human recombinant MAGL using 7-HCA as substrate preincubated for 30 mins followed by substrate addition measured after 60 mins by fluorescence assay
T1 sequence (Q99685 whole entry): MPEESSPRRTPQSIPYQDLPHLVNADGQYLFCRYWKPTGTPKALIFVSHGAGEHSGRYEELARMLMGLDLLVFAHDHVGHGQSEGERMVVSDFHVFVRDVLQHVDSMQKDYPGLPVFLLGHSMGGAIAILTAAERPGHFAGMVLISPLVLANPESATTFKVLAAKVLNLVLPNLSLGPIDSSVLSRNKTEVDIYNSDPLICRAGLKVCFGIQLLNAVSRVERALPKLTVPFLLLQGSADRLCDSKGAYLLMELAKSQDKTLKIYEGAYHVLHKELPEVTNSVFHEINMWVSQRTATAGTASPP
Procedure, shortened: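 Reaction started with 7-HCA (5 μM final), run 60 min, fluorescence Ex/Em 340/465. Percent inhibition versus no-compound and full-inhibition controls; IC50 from four-parameter fit.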

[2] = target: T2, Monoglyceride lipase (Homo sapiens) (UniProt Q99685); assay: Ratio of Kinact to Ki for human recombinant MAGL using 7-HCA as substrate after 60 mins by fluorescence assay
T2 sequence (whole entry): T1 sequence (Q99685 whole entry)
Procedure, shortened: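 Run as the MAGL 7-HCA assay, but substrate added with no preincubation (T = 0), fluorescence read every minute at decreasing compound concentrations to give progress curves. kobs from each curve; kinact/KI from a plot of kobs against compound concentration.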

[3] = target: T3, Fatty-acid amide hydrolase 1 (Homo sapiens, UniProt O00519); assay: Inhibition of human recombinant FAAH using arachidonoyl-AMC as substrate preincubated for 30 mins followed by substrate addition measured after 60 mins by fluorescence assay
T3 sequence (O00519 whole entry): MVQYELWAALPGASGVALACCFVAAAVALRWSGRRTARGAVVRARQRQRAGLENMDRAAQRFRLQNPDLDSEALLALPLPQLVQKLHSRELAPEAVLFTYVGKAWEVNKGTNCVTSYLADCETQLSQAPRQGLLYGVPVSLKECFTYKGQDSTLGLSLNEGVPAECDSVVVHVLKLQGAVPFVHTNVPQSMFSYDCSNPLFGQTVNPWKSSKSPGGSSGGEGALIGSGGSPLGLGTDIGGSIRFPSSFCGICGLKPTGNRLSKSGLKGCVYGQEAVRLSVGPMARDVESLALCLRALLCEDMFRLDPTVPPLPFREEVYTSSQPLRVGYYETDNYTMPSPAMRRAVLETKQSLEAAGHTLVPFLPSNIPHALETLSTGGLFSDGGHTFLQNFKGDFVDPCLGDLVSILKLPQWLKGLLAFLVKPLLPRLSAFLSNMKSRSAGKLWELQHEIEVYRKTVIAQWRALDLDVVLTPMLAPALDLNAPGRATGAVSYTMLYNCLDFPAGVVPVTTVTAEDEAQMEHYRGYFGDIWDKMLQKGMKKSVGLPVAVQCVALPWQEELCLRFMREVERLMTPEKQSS
Procedure, shortened: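 Human recombinant FAAH (0.0125 unit final) in 50 mM Tris pH 9.0, 1 mM EDTA, preincubated 30 min at room temperature with compound (final 30 μM–0.3 nM). Arachidonoyl-AMC added (5 μM final), reaction run 60 min, fluorescence Ex/Em 355/460. Percent inhibition versus no-compound and full-inhibition controls.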

[4] = Lipophilicity, log D of the compound; type: physicochemical; conditions: octanol/water

SMILES	IC50 [1]	Ratio [2]	IC50 [3]	logD [4]
O=C(OC(C(F)(F)F)C(F)(F)F)N1CC(c2ccnc(N3CCOCC3)n2)C1	0.0019 µM	121000 M⁻¹ s⁻¹	> 30 µM	3
O=C(OC(C(F)(F)F)C(F)(F)F)N1CC(c2ccn(-c3ccc(F)c(F)c3)n2)C1	0.00018 µM	978000 M⁻¹ s⁻¹	0.67 µM	4.6
O=C(OC(C(F)(F)F)C(F)(F)F)N1CC(N2CCN(c3ncccn3)CC2)C1	0.0032 µM	18000 M⁻¹ s⁻¹	2.5 µM	2.9
O=C(OC(C(F)(F)F)C(F)(F)F)N1CC(c2ccn(C3CCOCC3)n2)C1	0.0019 µM	102000 M⁻¹ s⁻¹	9.4 µM	3.2

Continued, values first:

IC50 [1]	Ratio [2]	IC50 [3]	logD [4]	SMILES
0.00038 µM	840000 M⁻¹ s⁻¹	0.42 µM	4.2	O=C(OC(C(F)(F)F)C(F)(F)F)N1CC(c2nc(-c3ccccc3)no2)C1
0.00041 µM	791000 M⁻¹ s⁻¹	0.16 µM	4.4	O=C(OC(C(F)(F)F)C(F)(F)F)N1CC(c2ccn(Cc3ccccc3)n2)C1
0.039 µM	4050 M⁻¹ s⁻¹	> 20 µM	2.4	Cn1ccc(C2CN(C(=O)OC(C(F)(F)F)C(F)(F)F)C2)n1
0.0003 µM	293000 M⁻¹ s⁻¹	0.49 µM	5.7	O=C(OC(C(F)(F)F)C(F)(F)F)N1CC(c2cc(-c3ccccc3)n(-c3ccccc3)n2)C1
0.00074 µM	329000 M⁻¹ s⁻¹	1.1 µM	2.8	O=C(OC(C(F)(F)F)C(F)(F)F)N1CC(c2ccn(-c3cnccn3)n2)C1
